Results: ChEMBL document CHEMBL1926614, “Substituted thiazoles V. synthesis and antitumor activity of novel thiazolo[2,3-b]quinazoline and pyrido[4,3-d]thiazolo[3,2-a]pyrimidine analogues” (2012)

Legend:
Assay type in all cases: functional
[1] = test system: SF-268; test: Growth inhibition of human SF268 cells at 10 uM after 48 hrs by coulter counting; settings: SF-268, 48 h, read-out: GI
Summary of the method: (§1)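 Single-dose primary screen across the full NCI 60-cell-line panel. Stocks were made in DMSO and diluted in PBS to a final DMSO below 1%. Cultures at 6 × 10⁴ cells/ml were run in duplicate wells alongside PBS/DMSO vehicle controls at 37 °C in humidified 5% CO₂. Data were expressed as percent growth of treated cells.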

[2] = Growth inhibition of human NCI-322M cells at 10 uM after 48 hrs by coulter counting; settings: read-out: GI; summary of the method: as §1
[3] = test system: OVCAR-4; test: Growth inhibition of human OVCAR4 cells at 10 uM after 48 hrs by coulter counting; settings: OVCAR-4, 48 h, read-out: GI; summary of the method: as §1
[4] = test system: NCI-H23; test: Growth inhibition of human NCI-H23 cells at 10 uM after 48 hrs by coulter counting; settings: NCI-H23, 48 h, read-out: GI; summary of the method: as §1
[5] = test system: UACC-257; test: Growth inhibition of human UACC257 cells at 10 uM after 48 hrs by coulter counting; settings: UACC-257, 48 h, read-out: GI
Summary of the method: (§2)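 Single-dose screen in the NCI 60 human tumor cell line panel (nine subpanels). Compounds dissolved in DMSO and diluted in phosphate buffered saline, keeping final DMSO below 1%. Added in duplicate wells to cells at 6 × 10⁴ cells/ml. Controls held PBS and DMSO at matching dilutions. Incubated at 37 °C, humidified, 5% CO₂. Reported as percent growth of treated cells.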

[6] = test system: A549; test: Growth inhibition of human A549 cells at 10 uM after 48 hrs by coulter counting; settings: A549, 48 h, read-out: GI; summary of the method: as §1
[7] = test system: NCI/ADR-RES; test: Growth inhibition of human NCI/ADR-RES cells at 10 uM after 48 hrs by coulter counting; settings: read-out: GI; summary of the method: as §1
[8] = test system: ACHN; test: Growth inhibition of human ACHN cells at 10 uM after 48 hrs by coulter counting; settings: read-out: GI; summary of the method: as §1
[9] = test system: BT-549; test: Growth inhibition of human BT549 cells at 10 uM after 48 hrs by coulter counting; settings: BT-549, 48 h, read-out: GI; summary of the method: as §1
[10] = test system: HL-60(TB); test: Growth inhibition of human HL-60(TB) cells at 10 uM after 48 hrs by coulter counting; settings: HL-60, 48 h, read-out: GI
Summary of the method: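 Test compound was dissolved in DMSO and diluted in phosphate-buffered saline to a final DMSO level below 1%. Dilutions were plated in duplicate with cell culture at 6 × 10⁴ cells/ml. Vehicle controls held PBS and DMSO at matching dilutions. Incubation was at 37 °C, humidified, under 5% CO₂. Data were reported as percent growth of treated cells.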

[11] = test system: SF-539; test: Growth inhibition of human SF539 cells at 10 uM after 48 hrs by coulter counting; settings: SF-539, 48 h, read-out: GI; summary of the method: as §1
[12] = test system: HOP-62; test: Growth inhibition of human HOP62 cells at 10 uM after 48 hrs by coulter counting; settings: HOP-62, 48 h, read-out: GI; summary of the method: as §1
[13] = test system: RPMI-8226; test: Growth inhibition of human RPMI8226 cells at 10 uM after 48 hrs by coulter counting; settings: RPMI-8226, 48 h, read-out: GI; summary of the method: as §1
[14] = test system: SK-MEL-28; test: Growth inhibition of human SK-MEL-28 cells at 10 uM after 48 hrs by coulter counting; settings: SK-MEL-28, 48 h, read-out: GI; summary of the method: as §1
[15] = test system: SK-MEL-5; test: Growth inhibition of human SK-MEL-5 cells at 10 uM after 48 hrs by coulter counting; settings: SK-MEL-5, 48 h, read-out: GI; summary of the method: as §1
[16] = test system: CCRF-CEM; test: Growth inhibition of human CCRF-CEM cells at 10 uM after 48 hrs by coulter counting; settings: read-out: GI; summary of the method: as §1
[17] = test system: SNB-75; test: Growth inhibition of human SNB75 cells at 10 uM after 48 hrs by coulter counting; settings: SNB-75, 48 h, read-out: GI; summary of the method: as §1
[18] = test system: K562; test: Growth inhibition of human K562 cells at 10 uM after 48 hrs by coulter counting; settings: K562, 48 h, read-out: GI; summary of the method: as §1
[19] = test system: EKVX; test: Growth inhibition of human EKVX cells at 10 uM after 48 hrs by coulter counting; settings: read-out: GI; summary of the method: as §1
[20] = test system: NCI-H522; test: Growth inhibition of human NCI-H522 cells at 10 uM after 48 hrs by coulter counting; settings: NCI-H522, 48 h, read-out: GI; summary of the method: as §1
[21] = test system: NCI-H460; test: Growth inhibition of human NCI-H460 cells at 10 uM after 48 hrs by coulter counting; settings: NCI-H460, 48 h, read-out: GI; summary of the method: as §1
[22] = test system: U-251; test: Growth inhibition of human U251 cells at 10 uM after 48 hrs by coulter counting; settings: U-251, 48 h, read-out: GI; summary of the method: as §2
[23] = test system: NCI-H226; test: Growth inhibition of human NCI-H226 cells at 10 uM after 48 hrs by coulter counting; settings: NCI-H226, 48 h, read-out: GI; summary of the method: as §1
[24] = test system: A498; test: Growth inhibition of human A498 cells at 10 uM after 48 hrs by coulter counting; settings: A498, 48 h, read-out: GI; summary of the method: as §1
[25] = test system: CAKI-1; test: Growth inhibition of human Caki1 cells at 10 uM after 48 hrs by coulter counting; settings: CAKI-1, 48 h, read-out: GI; summary of the method: as §1
[26] = test system: SK-MEL-2; test: Growth inhibition of human SK-MEL-2 cells at 10 uM after 48 hrs by coulter counting; settings: SK-MEL-2, 48 h, read-out: GI; summary of the method: as §1
[27] = test system: MOLT-4; test: Growth inhibition of human MOLT4 cells at 10 uM after 48 hrs by coulter counting; settings: MOLT-4, 48 h, read-out: GI; summary of the method: as §1
[28] = test system: HCC 2998; test: Growth inhibition of human HCC2998 cells at 10 uM after 48 hrs by coulter counting; settings: HCC 2998, 48 h, read-out: GI; summary of the method: as §1
[29] = test system: KM12; test: Growth inhibition of human KM12 cells at 10 uM after 48 hrs by coulter counting; settings: KM12, 48 h, read-out: GI; summary of the method: as §1
[30] = test system: LOX IMVI; test: Growth inhibition of human LOXIMVI cells at 10 uM after 48 hrs by coulter counting; settings: read-out: GI; summary of the method: as §1
[31] = test system: MDA-MB-435; test: Growth inhibition of human MDA-MB-435 cells at 10 uM after 48 hrs by coulter counting; settings: MDA-MB-435, 48 h, read-out: GI; summary of the method: as §1
[32] = test system: IGROV-1; test: Growth inhibition of human IGROV1 cells at 10 uM after 48 hrs by coulter counting; settings: IGROV-1, 48 h, read-out: GI; summary of the method: as §1
[33] = test system: T47D; test: Growth inhibition of human T47D cells at 10 uM after 48 hrs by coulter counting; settings: read-out: GI; summary of the method: as §2
[34] = test system: HCT-116; test: Growth inhibition of human HCT116 cells at 10 uM after 48 hrs by coulter counting; settings: HCT-116, 48 h, read-out: GI; summary of the method: as §1
[35] = test system: SNB-19; test: Growth inhibition of human SNB19 cells at 10 uM after 48 hrs by coulter counting; settings: SNB-19, 48 h, read-out: GI; summary of the method: as §1
[36] = test system: UO-31; test: Growth inhibition of human UO31 cells at 10 uM after 48 hrs by coulter counting; settings: UO-31, 48 h, read-out: GI; summary of the method: as §2
[37] = test system: MCF7; test: Growth inhibition of human MCF7 cells at 10 uM after 48 hrs by coulter counting; settings: MCF7, 48 h, read-out: GI; summary of the method: as §1
[38] = test system: DU-145; test: Growth inhibition of human DU145 cells at 10 uM after 48 hrs by coulter counting; settings: DU-145, 48 h, read-out: GI; summary of the method: as §1
[39] = test system: SF-295; test: Growth inhibition of human SF295 cells at 10 uM after 48 hrs by coulter counting; settings: SF-295, 48 h, read-out: GI; summary of the method: as §1
[40] = test system: UACC-62; test: Growth inhibition of human UACC62 cells at 10 uM after 48 hrs by coulter counting; settings: UACC-62, 48 h, read-out: GI; summary of the method: as §2
[41] = test system: M14; test: Growth inhibition of human M14 cells at 10 uM after 48 hrs by coulter counting; settings: M14, 48 h, read-out: GI; summary of the method: as §1
[42] = test system: HT-29; test: Growth inhibition of human HT-29 cells at 10 uM after 48 hrs by coulter counting; settings: HT-29, 48 h, read-out: GI; summary of the method: as §1

COc1ccc(/C=C2\CCCC3=C2N=C2SC=CN2C3c2ccc(OC)c(OC)c2)cc1OC (configuration not stated)
inhibition of growth at 10 µM [1]: > 10% | inhibition of growth at 10 µM [2]: > 10% | inhibition of growth at 10 µM [3]: > 10% | inhibition of growth at 10 µM [4]: > 10% | inhibition of growth at 10 µM [5]: 10.5% | inhibition of growth at 10 µM [6]: > 10% | inhibition of growth at 10 µM [7]: > 10% | inhibition of growth at 10 µM [8]: > 10% | inhibition of growth at 10 µM [9]: > 10% | inhibition of growth at 10 µM [10]: 17.5% | inhibition of growth at 10 µM [11]: > 10% | inhibition of growth at 10 µM [12]: > 10% | inhibition of growth at 10 µM [13]: > 10% | inhibition of growth at 10 µM [14]: > 10% | inhibition of growth at 10 µM [15]: > 10% | inhibition of growth at 10 µM [16]: > 10% | inhibition of growth at 10 µM [17]: 12.4% | inhibition of growth at 10 µM [18]: > 10% | inhibition of growth at 10 µM [19]: > 10% | inhibition of growth at 10 µM [20]: 10.3% | inhibition of growth at 10 µM [21]: > 10% | inhibition of growth at 10 µM [22]: > 10% | inhibition of growth at 10 µM [23]: > 10% | inhibition of growth at 10 µM [24]: > 10% | inhibition of growth at 10 µM [25]: > 10% | inhibition of growth at 10 µM [26]: > 10% | inhibition of growth at 10 µM [27]: > 10% | inhibition of growth at 10 µM [28]: 14.9% | inhibition of growth at 10 µM [29]: > 10% | inhibition of growth at 10 µM [30]: 16.4% | inhibition of growth at 10 µM [31]: > 10% | inhibition of growth at 10 µM [32]: > 10% | inhibition of growth at 10 µM [33]: > 10% | inhibition of growth at 10 µM [34]: > 10% | inhibition of growth at 10 µM [35]: > 10% | inhibition of growth at 10 µM [36]: 27.9% | inhibition of growth at 10 µM [37]: > 10% | inhibition of growth at 10 µM [38]: > 10% | inhibition of growth at 10 µM [39]: > 10% | inhibition of growth at 10 µM [40]: > 10% | inhibition of growth at 10 µM [41]: > 10% | inhibition of growth at 10 µM [42]: > 10%
